The values below come from ChEMBL document CHEMBL1129731, “The chemistry of pseudomonic acid. 17. Dual-action C-1 oxazole derivatives of pseudomonic acid having an extended spectrum of antibacterial activity” (J Med Chem, 1996).

pIC50: −log10 of the molar value. ≈ marks a conversion by molar mass, not a printed value.

The test system of data set [1] is Proteus mirabilis. In words: compound was tested for antibacterial activity against Pr. mirabilis C889. Format: functional. The gist of the method:
(§1)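 Broth microdilution in Mueller–Hinton broth; overnight broth cultures added to final 5 × 10^5 cfu/mL; incubated 37 °C, 18 h. MIC (µg/mL) taken as lowest concentration inhibiting growth.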

In data set [2] the test system is Bacteroides fragilis. In words: compound was tested for antibacterial activity Bacteroides fragilis NCTC 10581. Type of data set: functional.
Data set [3] deals with Staphylococcus aureus. The data set is described as follows: compound was tested for antibacterial activity against Staphylococcus aureus NCTC 6571. Format: functional. The gist of the method: as §1
The test system of data set [4] is Pseudomonas aeruginosa. The data set is described as follows: compound was tested for antibacterial activity against Pseudomonas aeruginosa K799 wt. Type of data set: functional. The method in brief: as §1
In data set [5] the test system is Staphylococcus aureus. In words: compound was tested for antibacterial activity against Staphylococcus aureus C 37. Type of data set: functional.
Data set [6] has as its system Haemophilus influenzae. In words: compound was tested for antibacterial activity against Haemophilus influenzae Q1. Type of data set: functional. The gist of the method:
(§2)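 Broth microdilution in Mueller–Hinton broth supplemented (final) with 5% heat-inactivated horse serum, 0.02 mg/mL hematin and 0.08 mg/mL NAD; inoculum 5 × 10^5 cfu/mL from overnight broth cultures; 37 °C for 18 h; MIC (µg/mL) read as lowest concentration inhibiting growth.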

For data set [7], the system named is Escherichia coli. The data set is described as follows: compound was tested for antibacterial activity against Escherichia coli DC2. Type of data set: functional. The gist of the method:
as §1

Data set [8] relates to Staphylococcus aureus. The data set is described as follows: compound was tested for antibacterial activity against Staphylococcus aureus F 89. Type of data set: functional. The method in brief: as §1
Data set [9] has as its system Enterobacter cloacae. In words: compound was tested for antibacterial activity against Ent. cloacae N1. Type of data set: functional.
In data set [10] the test system is Streptococcus pyogenes. The data set is described as follows: compound was tested for antibacterial activity against Streptococcus pyogenes CN10. Type of data set: functional. The method in brief: as §2
The subject of data set [11] is Escherichia coli. In words: compound was tested for antibacterial activity against Escherichia coli DC0. Type of data set: functional.
Data set [12] concerns Staphylococcus epidermidis. In words: compound was tested for antibacterial activity aagainst Staphylococcus epidermidis PHLN 20. Type of data set: functional. The gist of the method:
as §1

Data set [13] concerns Moraxella catarrhalis. The data set is described as follows: compound was tested for antibacterial activity against Moraxella catarrhalis 1502. Type of data set: functional. The gist of the method: as §2
For data set [14], the system named is Klebsiella pneumoniae. In words: compound was tested for antibacterial activity against Klebsiella pneumoniae E70. Type of data set: functional. The gist of the method:
as §1

Data set [15] relates to Enterococcus faecalis. The data set is described as follows: compound was tested for antibacterial activity against Ent. faecalis I. Format: functional. The method in brief:
as §1

Data set [16] addresses T1, Isoleucine--tRNA ligase (Staphylococcus aureus, UniProt P41972).
T1 sequence (P41972 whole entry): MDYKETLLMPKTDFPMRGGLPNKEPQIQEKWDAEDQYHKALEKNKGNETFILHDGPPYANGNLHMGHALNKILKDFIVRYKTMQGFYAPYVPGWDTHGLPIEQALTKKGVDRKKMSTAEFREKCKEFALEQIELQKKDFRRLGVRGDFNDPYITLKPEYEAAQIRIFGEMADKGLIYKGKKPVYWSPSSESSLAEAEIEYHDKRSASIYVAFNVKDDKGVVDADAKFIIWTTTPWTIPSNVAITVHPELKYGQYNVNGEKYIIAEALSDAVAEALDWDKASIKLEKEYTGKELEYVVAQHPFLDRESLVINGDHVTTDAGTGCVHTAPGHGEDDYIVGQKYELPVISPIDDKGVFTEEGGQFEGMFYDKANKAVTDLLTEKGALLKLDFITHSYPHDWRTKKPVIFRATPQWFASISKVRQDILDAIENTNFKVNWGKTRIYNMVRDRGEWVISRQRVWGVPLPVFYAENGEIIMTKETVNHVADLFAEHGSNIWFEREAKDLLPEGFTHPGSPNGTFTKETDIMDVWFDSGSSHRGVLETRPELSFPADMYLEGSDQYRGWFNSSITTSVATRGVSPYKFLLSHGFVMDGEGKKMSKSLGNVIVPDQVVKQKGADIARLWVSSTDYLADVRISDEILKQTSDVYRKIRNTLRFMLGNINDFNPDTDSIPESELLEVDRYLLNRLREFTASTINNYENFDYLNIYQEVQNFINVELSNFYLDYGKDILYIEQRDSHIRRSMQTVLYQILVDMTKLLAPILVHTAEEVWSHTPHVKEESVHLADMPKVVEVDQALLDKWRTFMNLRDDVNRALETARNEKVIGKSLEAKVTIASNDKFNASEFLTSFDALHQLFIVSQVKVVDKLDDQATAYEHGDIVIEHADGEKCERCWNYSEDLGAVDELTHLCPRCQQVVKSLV
In words: Inhibitory activity against isoleucyl-tRNA synthetase (IRS) of Staphylococcus aureus. Format: functional.

Data set [17] concerns Streptococcus pneumoniae. In words: compound was tested for antibacterial activity against Strep. pneumoniae 1761. Type of data set: functional. The gist of the method: as §2
In data set [18] the target is Isoleucine--tRNA ligase, Staphylococcus aureus (UniProt P41972). In words: compound was tested for inhibitory activity of isoleucyl-tRNA synthetase (IRS).
The test system of data set [19] is Mus musculus. The data set is described as follows: Total […] dose against Staphylococcus aureus after sc administration (1+5 hr post infection) to mouse. The following applies: in vivo.

As for `C/C(=C\c1ncc(-c2cc([N+](=O)[O-])cs2)o1)C[C@@H]1OC[C@H](C[C@@H]2O[C@H]2[C@@H](C)[C@H](C)O)[C@@H](O)[C@H]1O`, the MIC was 64 µg/mL (≈ 129 µM) in data set [1]; greater than 64 µg/mL in data set [2]; less than 0.06 µg/mL in data set [3]; greater than 64 µg/mL in data set [4]; 32 µg/mL (≈ 64.7 µM) in [5]; less than 0.06 µg/mL in [6]. The MIC was less than 0.06 µg/mL in data set [7]; greater than 64 µg/mL in [8]; 16 µg/mL (≈ 32.4 µM) in data set [9]; less than 0.06 µg/mL in [10]; 32 µg/mL (≈ 64.7 µM) in data set [11]; less than 0.06 µg/mL in data set [12]. For the same compound, the MIC is less than 0.06 µg/mL in [13], 32 µg/mL (≈ 64.7 µM) in data set [14], 32 µg/mL (≈ 64.7 µM) in data set [15] and less than 0.06 µg/mL in [17]. The compound further had a pIC50 in data set [16] of 8.16.
As for `C/C(=C\c1ncc(-c2csc([N+](=O)[O-])c2)o1)C[C@@H]1OC[C@H](C[C@@H]2O[C@H]2[C@@H](C)[C@H](C)O)[C@@H](O)[C@H]1O`, the MIC in [1] was 64 µg/mL (≈ 129 µM); in data set [2], 16 µg/mL (≈ 32.4 µM); in [3], 0.125 µg/mL (≈ 0.253 µM); in data set [4] it was greater than 64 µg/mL; in data set [5] it was 32 µg/mL (≈ 64.7 µM); in data set [6] it was less than 0.06 µg/mL. Moreover, the MIC in data set [7] is less than 0.06 µg/mL; in data set [8] it was 64 µg/mL (≈ 129 µM); in [9], 16 µg/mL (≈ 32.4 µM); in data set [10], less than 0.06 µg/mL; in [11] it was 32 µg/mL (≈ 64.7 µM); in data set [12], 0.125 µg/mL (≈ 0.253 µM). Moreover, the MIC in [13] was 0.125 µg/mL (≈ 0.253 µM); in data set [14] it was 64 µg/mL (≈ 129 µM); in [15], 32 µg/mL (≈ 64.7 µM); in data set [17], less than 0.06 µg/mL. This compound had a pIC50 in data set [16] of 8.35.
Regarding `C/C(=C\c1ncc(-c2ncc([N+](=O)[O-])n2C)o1)C[C@@H]1OC[C@H](C[C@@H]2O[C@H]2[C@@H](C)[C@H](C)O)[C@@H](O)[C@H]1O`, in [18], the IC50 came out at 0.0007 µg/mL (≈ 0.00142 µM). The MIC in data set [1] is greater than 64 µg/mL; in [2], 0.5 µg/mL (≈ 1.02 µM); in data set [3], 2 µg/mL (≈ 4.06 µM); in data set [4], greater than 64 µg/mL; in [5], greater than 64 µg/mL; in data set [6], less than 0.06 µg/mL. Besides, the MIC in data set [7] was 1 µg/mL (≈ 2.03 µM); in data set [8], greater than 64 µg/mL; in data set [9], greater than 64 µg/mL; in data set [10] it was 0.25 µg/mL (≈ 0.508 µM); in [11] it was greater than 64 µg/mL; in [12], less than 0.06 µg/mL. The MIC is 0.25 µg/mL (≈ 0.508 µM) in data set [13], greater than 64 µg/mL in data set [14], 64 µg/mL (≈ 130 µM) in [15] and 0.5 µg/mL (≈ 1.02 µM) in data set [17].
Consider `CN[C@H](CC(C)C)C(=O)N[C@H]1C(=O)N[C@@H](CC(N)=O)C(=O)N[C@H]2C(=O)N[C@H]3C(=O)N[C@H](C(=O)N[C@H](C(=O)O)c4cc(O)cc(O)c4-c4cc3ccc4O)[C@H](O)c3ccc(c(Cl)c3)Oc3cc2cc(c3O[C@@H]2O[C@H](CO)[C@@H](O)[C@H](O)[C@H]2O[C@H]2C[C@](C)(N)[C@H](O)[C@H](C)O2)Oc2ccc(cc2Cl)[C@H]1O` [VANCOMYCIN], for which the CD50 in data set [19] is 3.8 mg/kg.
